Here are results for two compounds from ChEMBL document CHEMBL1240415, “Design, synthesis and antimicrobial activities of some new quinoline derivatives carrying 1,2,3-triazole moiety” (2010).

Molecules are shown by their SMILES. In brackets after ≈: the same amount, converted by molar mass.

For the first assay, the system named is Aspergillus fumigatus. The experiment in a line: Antifungal activity against Aspergillus fumigatus NCIM 902 after 3 to 4 days by serial plate dilution method. It counts as functional.
Conditions: not given
In a few lines:
(§1)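 Sabouraud agar made from peptone, glucose and agar in water, pH 5.7. Fungal spores suspended in normal saline and used to lawn the plates, which were dried 1 h at 37 °C. Wells punched and compounds added in DMSO, with a DMSO solvent control. Triplicate plates held at 37 °C for 3–4 days. Read-out is inhibition zone diameter.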
In the case of `COc1ccc2nc(C)cc(-n3cc(CN4CCN(c5ccc(F)cc5)CC4)nn3)c2c1`, the “diameter of the inhibition zone (DIZ)” value was 14 mm.

In the case of `COc1ccc(N2CCN(Cc3cn(-c4cc(C)nc5ccc(OC)cc45)nn3)CC2)cc1`, the “diameter of the inhibition zone (DIZ)” value was found to be 16 mm.

The same assay, now with this note: Aspergillus fumigatus, NCIM 902.
As for `COc1ccc2nc(C)cc(-n3cc(CN4CCN(c5ccc(F)cc5)CC4)nn3)c2c1`, the MIC (usually the least concentration at which growth counts as inhibited) was determined as 6.25 µg/mL (≈ 14.5 µM).

The compound `COc1ccc(N2CCN(Cc3cn(-c4cc(C)nc5ccc(OC)cc45)nn3)CC2)cc1` had an MIC of 6.25 µg/mL (≈ 14.1 µM).

For the next assay, the system named is Streptococcus pyogenes. The experiment in a line: Antibacterial activity against Streptococcus pyogenes after 3 to 4 days by serial plate dilution method. It counts as functional.
Conditions: not given
The essentials: (§2)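 Serial dilutions in Mueller-Hinton broth in tubes, pH adjusted to 5.0 with phosphate buffer. Inoculated with a standardized bacterial suspension and incubated 16–18 h at 37 °C. MIC is the lowest concentration with no visible growth, tested over 6.25–100 µg/mL. Zones come from an agar well diffusion assay: compounds in DMSO are added to wells in seeded agar, DMSO control, triplicate plates, 37 °C for 3–4 days, inhibition zone diameter in mm.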
Turning to `COc1ccc2nc(C)cc(-n3cc(CN4CCN(c5ccc(F)cc5)CC4)nn3)c2c1`, the “diameter of the inhibition zone (DIZ)” value is reported as under 10 mm.

For the compound `COc1ccc(N2CCN(Cc3cn(-c4cc(C)nc5ccc(OC)cc45)nn3)CC2)cc1`, the “diameter of the inhibition zone (DIZ)” value worked out at 14 mm.

The same assay, now with this note: Streptococcus pyogenes.
`COc1ccc2nc(C)cc(-n3cc(CN4CCN(c5ccc(F)cc5)CC4)nn3)c2c1` displayed a minimum inhibitory concentration (MIC) of 12.5 µg/mL (≈ 28.9 µM).

For the compound `COc1ccc(N2CCN(Cc3cn(-c4cc(C)nc5ccc(OC)cc45)nn3)CC2)cc1`, the MIC was 6.25 µg/mL (≈ 14.1 µM).

Another assay concerns Klebsiella pneumoniae. The experiment in a line: Antibacterial activity against recultured Klebsiella pneumoniae after 3 to 4 days by serial plate dilution method. It counts as functional.
Conditions: not given
The essentials: as §2
On to `COc1ccc2nc(C)cc(-n3cc(CN4CCN(c5ccc(F)cc5)CC4)nn3)c2c1`, for which the “diameter of the inhibition zone (DIZ)” value is 12 mm.

`COc1ccc(N2CCN(Cc3cn(-c4cc(C)nc5ccc(OC)cc45)nn3)CC2)cc1`: the “diameter of the inhibition zone (DIZ)” value was 16 mm.

Staying with this assay, now noted: Klebsiella pneumoniae.
Take `COc1ccc2nc(C)cc(-n3cc(CN4CCN(c5ccc(F)cc5)CC4)nn3)c2c1`: the MIC is 6.25 µg/mL (≈ 14.5 µM).

Compound `COc1ccc(N2CCN(Cc3cn(-c4cc(C)nc5ccc(OC)cc45)nn3)CC2)cc1` showed an MIC of 6.25 µg/mL (≈ 14.1 µM).

Another assay concerns Trichophyton mentagrophytes. Kind of assay: Antifungal activity against recultured Trichophyton mentagrophytes after 3 to 4 days by serial plate dilution method. It counts as functional.
Conditions: not given
In a few lines: as §1
Take `COc1ccc2nc(C)cc(-n3cc(CN4CCN(c5ccc(F)cc5)CC4)nn3)c2c1`: the “diameter of the inhibition zone (DIZ)” value stood at 10 mm.

Turning to `COc1ccc(N2CCN(Cc3cn(-c4cc(C)nc5ccc(OC)cc45)nn3)CC2)cc1`, the “diameter of the inhibition zone (DIZ)” value stood at 16 mm.

The same assay, now with this note: Trichophyton mentagrophytes.
For the compound `COc1ccc2nc(C)cc(-n3cc(CN4CCN(c5ccc(F)cc5)CC4)nn3)c2c1`, the lowest concentration to inhibit growth (MIC) was 6.25 µg/mL (≈ 14.5 µM).

Take `COc1ccc(N2CCN(Cc3cn(-c4cc(C)nc5ccc(OC)cc45)nn3)CC2)cc1`: the minimum inhibitory concentration (MIC) came to 6.25 µg/mL (≈ 14.1 µM).

A further assay has as its system Aspergillus flavus. Kind of assay: Antifungal activity against Aspergillus flavus NCIM 524 after 3 to 4 days by serial plate dilution method.
Conditions: not given
The class given is functional. In a few lines:
as §1
`COc1ccc2nc(C)cc(-n3cc(CN4CCN(c5ccc(F)cc5)CC4)nn3)c2c1`: the “diameter of the inhibition zone (DIZ)” value came to 10 mm.

Regarding `COc1ccc(N2CCN(Cc3cn(-c4cc(C)nc5ccc(OC)cc45)nn3)CC2)cc1`, the “diameter of the inhibition zone (DIZ)” value was 14 mm.

The same assay, now with this note: Aspergillus flavus, NCIM 524.
`COc1ccc2nc(C)cc(-n3cc(CN4CCN(c5ccc(F)cc5)CC4)nn3)c2c1` returned an MIC of 12.5 µg/mL (≈ 28.9 µM).

As for `COc1ccc(N2CCN(Cc3cn(-c4cc(C)nc5ccc(OC)cc45)nn3)CC2)cc1`, 6.25 µg/mL (≈ 14.1 µM) was the least that counted as inhibitory (MIC).

Another assay deals with Talaromyces marneffei. The experiment in a line: Antifungal activity against recultured Penicillium marneffei after 3 to 4 days by serial plate dilution method. The class given is functional.
Conditions: not given
In a few lines:
as §1
As to `COc1ccc2nc(C)cc(-n3cc(CN4CCN(c5ccc(F)cc5)CC4)nn3)c2c1`, the “diameter of the inhibition zone (DIZ)” value is 12 mm.

Consider `COc1ccc(N2CCN(Cc3cn(-c4cc(C)nc5ccc(OC)cc45)nn3)CC2)cc1`, for which the “diameter of the inhibition zone (DIZ)” value came out at 18 mm.

Staying with this assay, now noted: Talaromyces marneffei.
Regarding `COc1ccc2nc(C)cc(-n3cc(CN4CCN(c5ccc(F)cc5)CC4)nn3)c2c1`, the MIC came out at 6.25 µg/mL (≈ 14.5 µM).

The compound `COc1ccc(N2CCN(Cc3cn(-c4cc(C)nc5ccc(OC)cc45)nn3)CC2)cc1` returned an MIC of 6.25 µg/mL (≈ 14.1 µM).

Another assay concerns Escherichia coli. Kind of assay: Antibacterial activity against Escherichia coli ATTC 25922 after 3 to 4 days by serial plate dilution method.
Conditions: not given
The class given is functional. The essentials:
as §2
Turning to `COc1ccc2nc(C)cc(-n3cc(CN4CCN(c5ccc(F)cc5)CC4)nn3)c2c1`, the “diameter of the inhibition zone (DIZ)” value is 12 mm.

As to `COc1ccc(N2CCN(Cc3cn(-c4cc(C)nc5ccc(OC)cc45)nn3)CC2)cc1`, the “diameter of the inhibition zone (DIZ)” value is reported as 20 mm.

The same assay, now with this note: Escherichia coli, ATTC 25922.
In turn, `COc1ccc2nc(C)cc(-n3cc(CN4CCN(c5ccc(F)cc5)CC4)nn3)c2c1` registered a minimum inhibitory concentration (MIC) of 6.25 µg/mL (≈ 14.5 µM).

Take `COc1ccc(N2CCN(Cc3cn(-c4cc(C)nc5ccc(OC)cc45)nn3)CC2)cc1`: 6.25 µg/mL (≈ 14.1 µM) was the least that counted as inhibitory (MIC).

In another assay the test system is Staphylococcus aureus. The experiment in a line: Antibacterial activity against Staphylococcus aureus ATTC 25923 after 3 to 4 days by serial plate dilution method.
Conditions: not given
It counts as functional. The essentials:
as §2
As for `COc1ccc2nc(C)cc(-n3cc(CN4CCN(c5ccc(F)cc5)CC4)nn3)c2c1`, the “diameter of the inhibition zone (DIZ)” value is listed as 11 mm.

As for `COc1ccc(N2CCN(Cc3cn(-c4cc(C)nc5ccc(OC)cc45)nn3)CC2)cc1`, the “diameter of the inhibition zone (DIZ)” value was determined as 16 mm.

The assay is the same for the next values; noted with them: Staphylococcus aureus, ATTC 25923.
`COc1ccc2nc(C)cc(-n3cc(CN4CCN(c5ccc(F)cc5)CC4)nn3)c2c1` showed an MIC of 12.5 µg/mL (≈ 28.9 µM).

Turning to `COc1ccc(N2CCN(Cc3cn(-c4cc(C)nc5ccc(OC)cc45)nn3)CC2)cc1`, the MIC was 6.25 µg/mL (≈ 14.1 µM).

Another assay deals with Pseudomonas aeruginosa. The experiment in a line: Antibacterial activity against Pseudomonas aeruginosa ATCC 27853 after 3 to 4 days by serial plate dilution method. It counts as functional.
Conditions: not given
The essentials: as §2
Consider `COc1ccc2nc(C)cc(-n3cc(CN4CCN(c5ccc(F)cc5)CC4)nn3)c2c1`, for which the “diameter of the inhibition zone (DIZ)” value is 10 mm.

On to `COc1ccc(N2CCN(Cc3cn(-c4cc(C)nc5ccc(OC)cc45)nn3)CC2)cc1`, for which the “diameter of the inhibition zone (DIZ)” value is on record as 14 mm.

Staying with this assay, now noted: Pseudomonas aeruginosa, ATCC 27853.
In the case of `COc1ccc2nc(C)cc(-n3cc(CN4CCN(c5ccc(F)cc5)CC4)nn3)c2c1`, it took 6.25 µg/mL (≈ 14.5 µM) to inhibit growth (MIC).

Consider `COc1ccc(N2CCN(Cc3cn(-c4cc(C)nc5ccc(OC)cc45)nn3)CC2)cc1`, for which the MIC was found to be 6.25 µg/mL (≈ 14.1 µM).

The next assay concerns Candida albicans. The experiment in a line: Antifungal activity against Candida albicans after 3 to 4 days by serial plate dilution method. It counts as functional.
Conditions: not given
The essentials:
as §1
Regarding `COc1ccc2nc(C)cc(-n3cc(CN4CCN(c5ccc(F)cc5)CC4)nn3)c2c1`, the “diameter of the inhibition zone (DIZ)” value was determined as 12 mm.

For the compound `COc1ccc(N2CCN(Cc3cn(-c4cc(C)nc5ccc(OC)cc45)nn3)CC2)cc1`, the “diameter of the inhibition zone (DIZ)” value stood at 14 mm.

The same assay, now with this note: Candida albicans.
`COc1ccc2nc(C)cc(-n3cc(CN4CCN(c5ccc(F)cc5)CC4)nn3)c2c1` had a minimum inhibitory concentration (MIC) of 6.25 µg/mL (≈ 14.5 µM).

Turning to `COc1ccc(N2CCN(Cc3cn(-c4cc(C)nc5ccc(OC)cc45)nn3)CC2)cc1`, the minimal inhibitory concentration (MIC) was 6.25 µg/mL (≈ 14.1 µM).
